Screens deposited in PubChem BioAssay by Johns Hopkins Ion Channel Center.
TRPC6 inh – mouse TRPC6 channel inhibitors, primary screen, cell-based, HEK293, membrane potential dye; actives 1.1% (n = 310,000); B-score at 10 µM; AID 2553, 2010; ACh-evoked depolarization; active compounds read low; Short transient receptor potential channel 6 (Mus musculus), Q61143;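 active = B-score under library mean minus 3 SD, initial fluorescence not abnormally high, positive integrated signal ratio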;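 also: B-score derived from integrated fluorescence ratio over the kinetic read; more negative B-score means stronger inhibition of depolarization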
Target sequence (Q61143 whole entry, looked up): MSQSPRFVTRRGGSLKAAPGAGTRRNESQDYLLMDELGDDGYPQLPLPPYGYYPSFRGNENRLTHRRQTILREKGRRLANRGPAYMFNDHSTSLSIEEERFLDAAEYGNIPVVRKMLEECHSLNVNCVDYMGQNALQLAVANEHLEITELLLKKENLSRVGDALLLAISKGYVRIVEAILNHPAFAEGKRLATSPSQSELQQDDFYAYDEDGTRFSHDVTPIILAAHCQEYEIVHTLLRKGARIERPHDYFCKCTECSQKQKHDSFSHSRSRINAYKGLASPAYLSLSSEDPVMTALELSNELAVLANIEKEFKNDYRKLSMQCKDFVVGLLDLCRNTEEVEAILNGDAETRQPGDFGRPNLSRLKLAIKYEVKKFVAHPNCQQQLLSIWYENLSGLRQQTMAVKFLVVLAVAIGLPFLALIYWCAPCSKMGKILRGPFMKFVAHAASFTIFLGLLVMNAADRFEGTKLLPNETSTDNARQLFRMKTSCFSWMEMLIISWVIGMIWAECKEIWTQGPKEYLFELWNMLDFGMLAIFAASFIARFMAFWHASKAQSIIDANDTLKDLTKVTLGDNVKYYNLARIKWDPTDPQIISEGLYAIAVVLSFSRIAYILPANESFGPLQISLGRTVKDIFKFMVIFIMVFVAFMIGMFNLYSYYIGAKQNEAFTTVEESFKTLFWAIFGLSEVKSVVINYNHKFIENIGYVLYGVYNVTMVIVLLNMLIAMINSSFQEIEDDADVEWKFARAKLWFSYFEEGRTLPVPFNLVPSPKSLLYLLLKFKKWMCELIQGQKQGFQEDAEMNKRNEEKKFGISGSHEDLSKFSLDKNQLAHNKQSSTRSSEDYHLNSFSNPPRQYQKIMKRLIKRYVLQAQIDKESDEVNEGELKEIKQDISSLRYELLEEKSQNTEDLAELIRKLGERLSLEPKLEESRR
TRPC4 PAM – positive allosteric modulators of TRPC4, primary screen, cell-based, mouse TRPC4beta, HEK293 mu-opioid, Fluo-4 calcium; AID 2227, 2009; B-score at 10 µM; DAMGO EC20, Fluo-4 Ca2+ flux; active compounds read high; actives 0.42% (n = 310,000);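 active = B-score of calcium response area above 5 SD of library B-scores, with initial fluorescence ratio within 5 SD of library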;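 also: B-score of integrated fluorescence ratio over time as area under calcium response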
TRPC6 activator – mouse TRPC6 channel activators, primary screen, cell-based, HEK293, membrane potential dye. HEK293-TRPC6 membrane potential dye fluorescence; active compounds read high. B-score at 10 µM. actives 0.13% (n = 310,000). AID 2550, 2010;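 active = B-score of the integrated fluorescence ratio above library mean plus 3 SD, and starting fluorescence ratio within library mean plus 5 SD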;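 also: higher score means more depolarization so channel activation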
TRPC4 agonist – activators of mouse TRPC4 channel, primary screen, Fluo4 calcium, HEK293 TRPC4beta/mu-opioid cells | Short transient receptor potential channel 4 (Mus musculus), Q9QUQ5 | Fluo4 calcium fluorescence; active compounds read high | B-score at 10 µM | actives 0.49% (n = 310,000) | AID 2237, 2010;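 active = B-score above 5 SD of library B-scores, and initial fluorescence ratio not above library mean plus 5 SD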;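 also: positive B-score marks a calcium rise read as TRPC4 activation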
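Assay system – TRPC4beta and mu-opioid receptor HEK293 stable cells · Measured by – Fluo4 fluorescence, kinetic · Schedule – dye loading 45 min room temperature, 110 s kinetic read · Read-out – B-scored integrated calcium fluorescence ratio · Controls – buffer and maximal DAMGO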
TRPC4 inh – inhibitors of mouse TRPC4 channel, primary screen, Fluo4 calcium, HEK293 TRPC4beta/mu-opioid cells; Short transient receptor potential channel 4 (Mus musculus), Q9QUQ5; DAMGO-evoked Fluo4 calcium flux; active compounds read low; B-score at 10 µM; actives 0.39% (n = 300,000); AID 2247, 2010;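 active = B-score over 3 SD under the library average, no early fluorescence shift, positive overall ratio signal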
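Assay system: TRPC4beta/mu-opioid receptor HEK293 cell line; compound dosing: single concentration per test compound; detection: Fluo4 Ca2+ flux fluorescence; evaluation: per-well B score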
HEK293 MPD ctr – parental HEK293 membrane potential modulation, confirmation, counter-screen for TRPC6 modulator project, cell-based | shares compounds with TRPC6 inh | membrane potential dye fluorescence | membrane potential signal change, % at 10 µM | actives 51% (n = 2,400) | AID 488924, 2010;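 active = membrane potential signal moves up or down beyond 5 SD from buffer-only wells, on both duplicate plates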
HEK293 MPD ctr 2 – second check of TRPC6 modulator effects in parental HEK293 cells; shares compounds with TRPC6 inh; membrane potential dye fluorescence; after compound, maximal acetylcholine stimulation; inhibition, % at 10 µM; actives 14% (n = 2,400); AID 488926;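 active = membrane potential signal drops by more than 5 SD from the mean control signal, in both duplicate plates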;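 also: plate controls were acetylcholine ECmax control wells for no effect and buffer only wells for full effect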
TRPC4/MOR mod – TRPC4 modulation by TRPC6 hit compounds, confirmation, selectivity assay for TRPC6 modulator project, cell-based, HEK293 TRPC4/mu-opioid, membrane potential dye, mouse. membrane potential fluorescence. shares compounds with TRPC6 inh. actives 69% (n = 2,400). percent change from control (negative = decrease, positive = increase), % at 10 µM;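 active = membrane potential signal moved up or down beyond 5 SD of buffer control wells, in both duplicate plates, actives on both sides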;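 also: plate controls were assay buffer wells for no effect and DAMGO maximal-effect wells for full effect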
TRPC4/MOR inh 2 – mouse TRPC4 off-target activity of TRPC6 modulators, second screen. shares compounds with TRPC6 inh. HEK293 TRPC4/mu-opioid, membrane potential dye fluorescence; stimulated with maximal-effect DAMGO. inhibition, % at 10 µM. actives 55% (n = 2,400). AID 488928;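 active = drop in membrane potential signal beyond 5 SD of the control wells in both duplicate plates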;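 also: TRPC4 counter screen for TRPC6 hits run under conditions tuned for TRPC6 not TRPC4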
TRPC6 block conf – mouse TRPC6 channel inhibitors, confirmation, HEK293 cells, membrane potential dye, duplicate | shares compounds with TRPC6 inh | ACh-evoked depolarization | inhibition, % at 10 µM | actives 43% (n = 3,300) | AID 488960, 2010;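 active = fluorescence ratio falls more than 5 SD below the full-stimulation control mean, in both duplicate runs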;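 also: integrated fluorescence ratio of peak minus minimum over baseline after agonist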
TRPC6 act confirm – mouse TRPC6 channel activators, confirmation, HEK293 cells, membrane potential dye, duplicate; shares compounds with TRPC6 inh; HEK293-TRPC6 membrane potential dye fluorescence, FDSS; activation, % at 10 µM; actives 11% (n = 2,800); AID 488961, 2010;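 active = ratio signal rise beyond 5 SD above unstimulated control wells' mean, seen in both duplicate runs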;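 also: plate controls were buffer EC0 wells for no effect and acetylcholine ECmax response for full effect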
* hit, by the source's call. Compounds with a hit are over-represented: about 2.3% of the library has one in this group of screens.

For Cc1ccc(C)c(NC(=S)NCCN(C2CCCCC2)C2CCCC2)c1 the results were TRPC6 inh -5.2*, TRPC4 PAM inactive, TRPC6 activator inactive, TRPC4 agonist inactive, TRPC4 inh inactive, HEK293 MPD ctr 172%*, HEK293 MPD ctr 2 inactive, TRPC4/MOR mod 32%*, TRPC4/MOR inh 2 48%* and TRPC6 block conf inactive.
`Cc1ccc(NC(=O)N2CCCC2C(=O)Nc2ccc3c(c2)OCCO3)cc1` (stereo not given) gave TRPC6 inh inactive, TRPC4 PAM inactive, TRPC6 activator inactive, TRPC4 agonist inactive and TRPC4 inh inactive.
Screening CN(Cc1nccn1C)C(=O)c1ccc2nc(Cc3ccccc3F)oc2c1 returned TRPC6 inh inactive, TRPC4 PAM inactive, TRPC6 activator inactive, TRPC4 agonist inactive and TRPC4 inh inactive.
For OCCN(Cc1ccccc1)C(=S)Nc1ccc(Cl)cc1Cl the results were TRPC6 inh inactive, TRPC4 PAM inactive, TRPC6 activator inactive, TRPC4 agonist inactive and TRPC4 inh inactive.
`N#C/C(=C\c1ccc(O)c(Br)c1)C(=O)N1CCCCC1` gave TRPC6 inh inactive, TRPC4 PAM inactive, TRPC6 activator inactive, TRPC4 agonist inactive and TRPC4 inh inactive.
Screening CNCC(O)COc1cccc(OC)c1 (stereo not given) returned TRPC6 inh inactive, TRPC4 PAM inactive, TRPC6 activator inactive, TRPC4 agonist inactive and TRPC4 inh inactive.
`CNc1cc(C)nc(N2CCOCC2)n1` gave TRPC6 inh inactive, TRPC4 PAM inactive, TRPC6 activator inactive, TRPC4 agonist inactive and TRPC4 inh inactive.
`OCCC1CN(Cc2ccc(F)cc2)CCN1CCc1ccccc1` (stereo not given) gave TRPC6 inh inactive, TRPC4 PAM inactive, TRPC6 activator inactive, TRPC4 agonist inactive and TRPC4 inh inactive.
Cc1cc(C)n(C(=O)CNC(=O)c2cccc(Br)c2)n1 was read as TRPC6 inh -5.8*, TRPC4 PAM inactive, TRPC6 activator inactive, TRPC4 agonist inactive, TRPC4 inh inactive, HEK293 MPD ctr inactive, HEK293 MPD ctr 2 inactive, TRPC4/MOR mod inactive, TRPC4/MOR inh 2 inactive, TRPC6 block conf inactive and TRPC6 act confirm inactive.
